According to paper PMC6319658 (Journal of natural products, 2018):

Columns and labels:
[1] = tested on: 60 human tumor cell lines; experiment: NCI-60 cell line screening assay; format: cell-based; conditions: for growth suppression of cell lines that harbor the B-Raf V600E mutation: Colo205 colon, MALM-3M, SK-MEL-5, MDA-MB-435 melanoma cell lines; for pattern of cytotoxicity at the GI50 level: NCI-60 screen
Outline: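 Test compounds were submitted as DMSO solutions to the NCI-60 screen for cytotoxicity across 60 human tumor cell lines. The response patterns were analysed with bioinformatics tools on the public CellMiner site.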

B-Raf = experiment: Raf kinase catalytic activity assay; format: biochemical; conditions: 10 μM compound; data not shown
C-Raf = experiment: Raf kinase catalytic activity assay; format: biochemical; conditions: 10 μM compound; data not shown
MEK = experiment: MEK1 kinase activity assay; format: biochemical; conditions: 10 μM compound; data not shown
ERK = ERK kinase catalytic activity assay; format: biochemical; conditions: data not shown
[2] = tested on: Colo205 cells that harbor the V600E B-Raf mutation; experiment: Western blot analysis of ERK signaling cascade proteins in Colo205 cells; format: cell-based, human; conditions: for total protein levels of B-Raf, C-Raf, and MEK / ERK protein levels: 18 h treatment
cells = conditions: cited from earlier work
[3] = tested on: SUMO conjugation enzymatic cascade; format: biochemical; conditions: read-out: IC50, inhibition of SUMOylation of a substrate peptide; in vitro electrophoretic mobility shift assay

inhibition of kinase catalytic activity of B-Raf (B-Raf) | inhibition of kinase catalytic activity of C-Raf (C-Raf) | inhibition of kinase catalytic activity of MEK (MEK) | inhibition of kinase catalytic activity of ERK (ERK) | IC50 [3] [µM] | Compound | growth suppression of cell lines that harbor the B-Raf V600E mutation [1] | pattern of cytotoxicity at the GI50 level [1] | total protein levels of B-Raf, C-Raf, and MEK ([2]; 1 μM) | ERK protein levels ([2]; 10 μM) | total protein levels of B-Raf, C-Raf, and MEK ([2]; 10 μM) | reactive oxygen species (ROS) in cells (cells) | phosphorylation (activation) of MEK and ERK ([2]; 1 μM) | phosphorylation of MEK and subsequent activation of ERK ([2]; positive control) | total protein concentrations in the pathway ([2]; positive control)
no reduction in kinase activity | no reduction in kinase activity | no reduction in kinase activity | no reduction in kinase activity | – | N=C1C2=C(NCC[S+]2[O-])C(=O)c2[nH]cc(CO)c21 (stereo not drawn) [Compound 4, macrophilone D] | – | selective cytotoxicity | – | no corresponding loss | striking reductions | – | increased phosphorylation | – | –
– | – | – | – | > 100 | O=C1C2=C(SCCN2)C2=NCCc3c[nH]c1c32 [Compound 6, macrophilone F] | – | – | – | – | – | – | – | – | –

Continued, molecule first:

Compound | inhibition of kinase catalytic activity of B-Raf (B-Raf) | inhibition of kinase catalytic activity of C-Raf (C-Raf) | inhibition of kinase catalytic activity of MEK (MEK) | inhibition of kinase catalytic activity of ERK (ERK) | IC50 [3] [µM] | growth suppression of cell lines that harbor the B-Raf V600E mutation [1] | pattern of cytotoxicity at the GI50 level [1] | total protein levels of B-Raf, C-Raf, and MEK ([2]; 1 μM) | ERK protein levels ([2]; 10 μM) | total protein levels of B-Raf, C-Raf, and MEK ([2]; 10 μM) | reactive oxygen species (ROS) in cells (cells) | phosphorylation (activation) of MEK and ERK ([2]; 1 μM) | phosphorylation of MEK and subsequent activation of ERK ([2]; positive control) | total protein concentrations in the pathway ([2]; positive control)
CSC1=C(N)C(=O)c2[nH]cc(CO)c2C1=N [Compound 1, macrophilone A] | no reduction in kinase activity | no reduction in kinase activity | no reduction in kinase activity | no reduction in kinase activity | – | most potent | selective cytotoxicity | effective at reducing these proteins | no corresponding loss | striking reductions | increase in reactive oxygen species | – | – | –
N=C1C2=C(NCCS2)C(=O)c2[nH]cc(CO)c21 [Compound 3, macrophilone C] | no reduction in kinase activity | no reduction in kinase activity | no reduction in kinase activity | no reduction in kinase activity | – | most potent | selective cytotoxicity | – | no corresponding loss | striking reductions | – | increased phosphorylation | – | –
CN(C)CCOc1ccc(-c2nc(-c3ccc4c(c3)CC/C4=N\O)c(-c3ccncc3)[nH]2)cc1 [SB-590885, reference compound] | – | – | – | – | – | – | – | – | – | – | – | – | blocked phosphorylation of MEK | no significant impact
